# Assay results published in the array DNA melting data of Ke et al. (doi:10.1101/2024.01.08.574731).
# How the values were obtained:
# [1] = melting temperature; fluorescence melt of hairpins on a sequencing array, two-state fit, raised by 9.35 °C to match UV melts; conditions: sodium 0.088 M
# Summary of the method: (§1)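 Hairpins were imaged by Cy3 fluorescence on a sequenced MiSeq flow cell with annealed Cy3 and quencher oligos, in 50 mM Na-HEPES pH 8.0, 25 mM NaCl, in 2.5 °C steps up to 60 °C. Bootstrapped two-state fits of normalised signals gave melting temperature and folding enthalpy. Four replicates were combined by inverse variance, and fitted temperatures were raised by 9.35 °C to match UV melts.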
# [2] = folding enthalpy; higher = less favourable; fluorescence melt of hairpins on a sequencing array, two-state fit; conditions: sodium 0.088 M
# Summary of the method: as §1
Sequence,Tm [1],folding enthalpy [2]
GATCGGACTCCGATC ((((((...)))))),55.2 °C,-33.8 kcal/mol
GCTCGCACGAAAGTGAGC (((..(((....)))))),49.6 °C,-21.2 kcal/mol
GATCCGGGGACGGATC ((((((....)))))),61.9 °C,-41.6 kcal/mol
GATCGGGATGCCGATC ((((((....)))))),57.4 °C,-42.1 kcal/mol
GGCTAATCGAAAGATGCC (((..(((....)))))),45.2 °C,-27.2 kcal/mol
GGGGGCGAAAGCCAGCCC ((((((....)))..))),51.8 °C,-14.1 kcal/mol
GTATGGGGAAACCTATAC ((((.((....)).)))),38.4 °C,-30.3 kcal/mol
GCAATGCGAAAGCATCGC ((.((((....)))).)),58.1 °C,-21.4 kcal/mol
GATCTCGACCGAGATC ((((((....)))))),56.1 °C,-51.9 kcal/mol
GATCCTGATTAGGATC ((((((....)))))),51.3 °C,-40.4 kcal/mol
GTCCACGAAAGTGTAGAC ((((((....)))..))),38.9 °C,-20.1 kcal/mol
GTATGCGAAAGCACCTAC ((((((....)))..))),22.1 °C,-5.96 kcal/mol
GCAACCGAAAGGTCTGC ((((((....))).))),47.6 °C,-22.7 kcal/mol
GGGACGGGAAACCACCCC (((..((....))..))),32.1 °C,-18.4 kcal/mol
GGTGTCACGAAAGTGACC (((..(((....)))))),50 °C,-10.2 kcal/mol
GATCATCAAGATGATC ((((((....)))))),49.8 °C,-40.4 kcal/mol
GATCACTACAGTGATC ((((((....)))))),60.6 °C,-40.5 kcal/mol
GACTAGGGAAACTTAGTC (((((.(....).))))),37.9 °C,-30.1 kcal/mol
GAATACGAAAGTAGCTTC ((((((....)))..))),33.9 °C,-16.4 kcal/mol
GTTTCCGAAAGGATCAAC ((((((....)))..))),22.4 °C,-11.2 kcal/mol
GATCGCTTCGGCGATC ((((((....)))))),67.6 °C,-35.6 kcal/mol
GCGAAATCTCGC ((((....)))),45.2 °C,-20.3 kcal/mol
GCCACAGGAAACTGCGGC (((.(((....))).))),52 °C,-56.4 kcal/mol

Sequence,Tm [1],folding enthalpy [2]
GTCAACGAAAGTTGGGAC ((((((....)))..))),32.7 °C,-11.5 kcal/mol
GCGATTACGAAAGTACGC (((..(((....)))))),43.4 °C,-26 kcal/mol
GCGTCGCGAAAGCGCTGC ((..(((....)))..)),50.2 °C,-16.3 kcal/mol
GTAGTACGAAAGTAGTAC (((.(((....))).))),47.3 °C,-33.5 kcal/mol
GGAAGCGAAAGCTTCTCC ((((((....)))..))),53.3 °C,-9.47 kcal/mol
GCTGGAGGAAACTCTGGC ((..(((....)))..)),41.6 °C,-28 kcal/mol
GCTCGCCCGAAAGGGAGC (((..(((....)))))),48.4 °C,-16.8 kcal/mol
GTACCTCGAAAGAGCTAC (((.(((....))).))),30.2 °C,-11.1 kcal/mol
GATCACACATGTGATC ((((((....)))))),57.9 °C,-38.1 kcal/mol
GGAGAACGAAAGTTTTCC (((.(((....))).))),47.4 °C,-29.2 kcal/mol
GATCCATCTTTGGATC ((((((....)))))),52.6 °C,-37.5 kcal/mol
GGGTAGGAAACTACCC ((((((....)))))),58.8 °C,-29.6 kcal/mol
GCCTTGCGAAAGCGACGC ((.(.((....)).).)),48.2 °C,-10.5 kcal/mol
GAGGGCGAAAGCCGCTC ((((((....))).))),54.5 °C,-13 kcal/mol
GTCCGCGAAAGCGGGAC ((((((....))).))),63.5 °C,-12.4 kcal/mol
GATCAAATAGTTGATC ((((((....)))))),37.9 °C,-29.5 kcal/mol
GTTCTACGAAAGTATAAC (((.(((....))).))),34.5 °C,-24 kcal/mol
GCATTAGGAAACCAATGC (((((.(....).))))),39.6 °C,-29.6 kcal/mol
GGCTAAGCGAAAGCTGCC (((..(((....)))))),54.6 °C,-23.7 kcal/mol
GGCAGCGGAAACGCTGTC (.(((((....))))).),67.2 °C,-17.6 kcal/mol
GCGGAGGGAAACCTTCGC (((.(((....))).))),56.5 °C,-46.5 kcal/mol
GAACCCCGAAAGGGCTTC (((.(((....))).))),34.3 °C,-15.3 kcal/mol
GCGTGGCGAAAGCGTCGC (((..((....))..))),58.7 °C,-22.6 kcal/mol
